{
  "source": "ChEMBL document CHEMBL1156265",
  "about": "“Furo[2,3-b]pyridine-based cannabinoid-1 receptor inverse agonists: synthesis and biological evaluation. Part 1” (Bioorg Med Chem Lett, 2010)",
  "key": {"[1]": {"assay": "Bioavailability in rat", "type": "ADME, organism-based", "conditions": "in vivo"}, "[2]": {"assay": "Bioavailability in dog", "type": "ADME, organism-based, Canis lupus familiaris", "conditions": "in vivo", "summary_of_the_method": "(§1)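 PK in dog and rhesus macaque. Bioavailability, plasma clearance (mL/min/kg) and terminal half-life derived from plasma drug levels.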"}, "[3]": {"assay": "Drug level in rat plasma at 1 mg/kg, iv after 4 hrs", "type": "ADME, organism-based", "set-up": "dose 1 mg/kg, route intravenous", "conditions": "read-out: Drug uptake"}, "[4]": {"assay": "Half life in rat", "type": "ADME, organism-based", "conditions": "in vivo"}, "[5]": {"assay": "Plasma clearance in dog", "type": "ADME, organism-based, Canis lupus familiaris", "summary_of_the_method": "as §1"}, "[6]": {"assay": "Half life in dog", "type": "ADME, organism-based, Canis lupus familiaris", "conditions": "in vivo", "summary_of_the_method": "as §1"}, "[7]": {"assay": "Bioavailability in rhesus monkey", "type": "ADME, organism-based, Macaca mulatta", "conditions": "in vivo", "summary_of_the_method": "as §1"}, "Rattus norvegicus [8]": {"test_system": "Rattus norvegicus", "assay": "Reduction of body weight in DIO rat assessed as weight change at 0.3 mg/kg, po after 18 hrs", "type": "functional", "summary_of_the_method": "(§2)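 Acute study in diet-induced obese rats. A single oral dose was given and rats were monitored for 18 h. Food intake suppression and body weight change were measured relative to vehicle-treated controls.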"}, "[9]": {"assay": "Plasma clearance in rat", "type": "ADME, organism-based"}, "[10]": {"assay": "Drug level in rat brain at 1 mg/kg, iv after 4 hrs", "type": "ADME, organism-based", "set-up": "dose 1 mg/kg, route intravenous", "conditions": "read-out: Drug uptake"}, "Rattus norvegicus [11]": {"test_system": "Rattus norvegicus", "assay": "Reduction of body weight in DIO rat assessed as weight change at 0.1 mg/kg, po after 18 hrs", "type": "functional", "summary_of_the_method": "as §2"}, "Rattus norvegicus [12]": {"test_system": "Rattus norvegicus", "assay": "Suppression of food intake in DIO rat at 0.1 mg/kg, po relative to control", "type": "functional", "summary_of_the_method": "as §2"}, "[13]": {"assay": "Plasma clearance in rhesus monkey", "type": "ADME, organism-based, Macaca mulatta", "summary_of_the_method": "as §1"}, "Cannabinoid receptor 2": {"target": "Cannabinoid receptor 2 (Homo sapiens, UniProt P34972)", "sequence (P34972 whole entry)": "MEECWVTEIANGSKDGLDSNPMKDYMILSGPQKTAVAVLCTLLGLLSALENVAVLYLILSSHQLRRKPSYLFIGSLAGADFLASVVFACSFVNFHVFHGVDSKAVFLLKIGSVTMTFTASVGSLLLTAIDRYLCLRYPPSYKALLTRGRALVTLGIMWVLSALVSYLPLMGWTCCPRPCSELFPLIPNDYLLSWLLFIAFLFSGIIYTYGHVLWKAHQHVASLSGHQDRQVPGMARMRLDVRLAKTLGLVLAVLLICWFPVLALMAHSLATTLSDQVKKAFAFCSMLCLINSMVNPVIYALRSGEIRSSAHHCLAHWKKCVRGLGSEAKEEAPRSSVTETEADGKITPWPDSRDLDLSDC", "assay": "Inhibition of human CB2 receptor"}, "[14]": {"assay": "Ratio of drug level in brain to plasma in rat at 1 mg/kg, iv after 4 hrs", "type": "ADME, organism-based", "set-up": "dose 1 mg/kg, route intravenous"}, "[15]": {"assay": "Half life in rhesus monkey", "type": "ADME, organism-based, Macaca mulatta", "conditions": "in vivo", "summary_of_the_method": "as §1"}, "Cannabinoid receptor 1": {"target": "Cannabinoid receptor 1 (Homo sapiens, UniProt P21554)", "sequence (P21554 whole entry)": "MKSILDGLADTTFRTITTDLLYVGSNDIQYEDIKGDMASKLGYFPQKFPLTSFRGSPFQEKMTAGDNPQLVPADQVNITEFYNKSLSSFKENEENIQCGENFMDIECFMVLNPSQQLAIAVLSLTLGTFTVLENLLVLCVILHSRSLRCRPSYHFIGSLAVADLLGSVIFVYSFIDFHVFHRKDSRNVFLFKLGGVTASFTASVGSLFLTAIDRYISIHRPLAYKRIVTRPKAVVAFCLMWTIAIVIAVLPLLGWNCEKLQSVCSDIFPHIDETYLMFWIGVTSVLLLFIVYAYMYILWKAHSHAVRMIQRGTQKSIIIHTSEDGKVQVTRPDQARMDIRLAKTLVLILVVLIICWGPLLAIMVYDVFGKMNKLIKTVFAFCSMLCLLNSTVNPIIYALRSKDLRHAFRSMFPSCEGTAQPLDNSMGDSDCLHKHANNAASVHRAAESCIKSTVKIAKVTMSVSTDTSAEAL", "assay": "Inhibition of human CB1 receptor"}, "Rattus norvegicus [16]": {"test_system": "Rattus norvegicus", "assay": "Suppression of food intake in DIO rat at 0.3 mg/kg, po relative to control", "type": "functional", "summary_of_the_method": "as §2"}},
  "data": [
    {"smiles": "CC(=O)Nc1c(C(=O)C(C)(C)O)oc2nc(-c3ccccc3Cl)c(-c3ccc(Cl)cc3)cc12", "values": [
      {"measurement": "bioavailability", "setting": "[1]", "result": 61, "unit": "%"},
      {"measurement": "bioavailability", "setting": "[2]", "result": 87, "unit": "%"},
      {"measurement": "concentration at 4 h", "setting": "[3]", "result": 72, "unit": "nM"},
      {"measurement": "half-life", "setting": "[4]", "result": 4.8, "unit": "h"},
      {"measurement": "clearance", "setting": "[5]", "result": 5, "unit": "mL/min/kg"},
      {"measurement": "half-life", "setting": "[6]", "result": 26, "unit": "h"},
      {"measurement": "bioavailability", "setting": "[7]", "result": 100, "unit": "%"},
      {"measurement": "Activity", "setting": "Rattus norvegicus [8]", "result": -1, "unit": "g"},
      {"measurement": "clearance", "setting": "[9]", "result": 16, "unit": "mL/min/kg"},
      {"measurement": "concentration at 4 h", "setting": "[10]", "result": 56, "unit": "nM"},
      {"measurement": "Activity", "setting": "Rattus norvegicus [11]", "result": -1, "unit": "g"},
      {"measurement": "Activity", "setting": "Rattus norvegicus [12]", "result": 28, "unit": "%"},
      {"measurement": "clearance", "setting": "[13]", "result": 2.8, "unit": "mL/min/kg"},
      {"measurement": "IC50", "setting": "Cannabinoid receptor 2", "result": 5400, "unit": "nM"},
      {"measurement": "Kp at 4 h", "setting": "[14]", "result": 0.77},
      {"measurement": "half-life", "setting": "[15]", "result": 45, "unit": "h"},
      {"measurement": "IC50", "setting": "Cannabinoid receptor 1", "result": 5.4, "unit": "nM"},
      {"measurement": "Activity", "setting": "Rattus norvegicus [16]", "result": 41, "unit": "%"}
    ]}
  ]
}
